Source: PubChem BioAssay (The Scripps Research Institute Molecular Screening Center)
Hits are enriched below; roughly 4.5% of the tested compounds scored in any of these assays.
TAAR1 antag = human TAAR1 antagonism; Q96RJ0; CHO RD-HGA16 TAAR1, Fluo-8 calcium fluorescence, antagonist; inhibition, % at 3 µM; hit rate 1.5% among 360,000;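 active = inhibition above a per-plate cutoff, the mean inhibition of test compounds on that plate plus 3 SD, cut at about 49% in these data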;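 also: 0% = DMSO plus EC80 beta-PEA response and 100% = DMSO alone without agonist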
Target sequence (Q96RJ0 whole entry, looked up): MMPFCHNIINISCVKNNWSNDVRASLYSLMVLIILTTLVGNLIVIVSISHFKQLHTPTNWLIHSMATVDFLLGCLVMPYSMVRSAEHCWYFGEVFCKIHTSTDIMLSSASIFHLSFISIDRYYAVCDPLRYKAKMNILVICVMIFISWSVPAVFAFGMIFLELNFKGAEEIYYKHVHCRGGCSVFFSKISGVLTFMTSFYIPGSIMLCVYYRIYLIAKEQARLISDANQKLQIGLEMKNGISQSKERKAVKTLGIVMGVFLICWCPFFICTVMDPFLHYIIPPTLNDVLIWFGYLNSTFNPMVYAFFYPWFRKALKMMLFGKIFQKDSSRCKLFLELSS
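Material: CHO RD-HGA16 cells bearing hTAAR1; compound dosing: one-point dosing, 3 µM nominal final; schedule: dye loading 75 min at 37 °C, then 30 min room temperature; measured by: calcium fluorescence with Fluo-8; control set: vehicle and agonist controls; replication: n of 1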
TAAR1 agonist = human TAAR1 agonism; Q96RJ0; CHO RD-HGA16 TAAR1, Fluo-8 calcium fluorescence; vehicle wells 0%, saturating PEA agonist 100%; activation, % at 3 µM; hit rate 0.99% among 360,000;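 active = activation above the mean activation of all test compounds in the run plus 3 SD, cut at about 38% in these data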
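System: CHO RD-HGA16 cells carrying human TAAR1 plus Gα16; Incubation: 17-24 h seeding, 75 min 37 °C dye, 30 min RT; Measured by: Fluo-8 fluorescence, 5 s baseline then 140 s kinetic read; Control set: DMSO and PEA EC100; Replication: single well for each compound.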
OX1R antag-1 = antagonists of human orexin 1 receptor (OX1R) | O43613 | OX1R-expressing cells, FRET antagonist read-out | inhibition, % at 6.6 µM | hit rate 1.8% among 330,000 | AID 485270; in the data active = inhibition mostly above about 38%, no sharp cut-off; inactive = mostly below about 40%;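 also: 0% = agonist challenge alone and 100% = reference antagonist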
OX1R antag-2 = human HCRTR1 antagonism; O43613; CHO/OX1R cells, Fluo-8 calcium fluorescence, orexin A; inhibition, % at 5 µM; hit rate 0.43% among 330,000;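 active = inhibition above its plate's threshold, mean inhibition of all tested compounds on the plate plus 3 SD, cut at about 37% in these data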;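 also: 0% = orexin A challenge wells and 100% = SB-334867-A antagonist wells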
CHO parental Ca = signal in parental CHO cells, OX1R antagonist counter-screen; parental CHO-K1, ATP-induced calcium, Fluo-8 fluorescence; inhibition, % at 5.6 µM; hit rate 0.63% among 330,000; AID 463079;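 active = inhibition above that plate's mean sample inhibition plus 3 SD, cut at about 26% in these data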;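 also: 0% = ATP-challenged DMSO wells and 100% = DMSO wells without ATP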
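Test system: untransfected parental CHO cell line. Compound: one dose, 5.6 µM nominal. Detection: intracellular calcium via Fluo-8 no-wash fluorescent dye. Measure: % inhibition. Benchmarks: ATP-challenged DMSO wells low, unchallenged DMSO wells high.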
GPR7 antag = antagonists of human GPR7 (neuropeptides B/W receptor 1). hit rate 1.1% among 290,000. GPR7-expressing cells, fluorescence antagonist assay. P48145. inhibition, % at 4.4 µM; in the data active = inhibition above about 16%, passing the limit was not always enough;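 also: cells stimulated with the agonist NPW; 0% = agonist with vehicle and 100% = vehicle without agonist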
An asterisk follows results filed as active; x = no result given.

SMILES	TAAR1 antag	TAAR1 agonist	OX1R antag-1	OX1R antag-2	CHO parental Ca	GPR7 antag
CCN(CCNC(=O)C1CCN(Cc2nc(-c3cccc(Cl)c3)oc2C)CC1)c1ccccc1	-3	39*	10	-10	-4	7
O=C(Nc1cccc2ncccc12)c1ccc([N+](=O)[O-])o1	-12	1	70*	0	4	0
CCOc1ccccc1NC(=O)CSc1nc2nc(-c3cccs3)cc(C(F)(F)F)c2c(=O)[nH]1	-17	-2	47*	-24	-18	-8
Cc1cc(/C=C(\C#N)C(=O)NCc2ccccc2)c(C)[nH]1	-11	2	x	x	x	x
COc1ccc(-c2[nH]c3ccccc3c2SCCNC(=O)c2cc3ccccc3oc2=O)cc1	37	5	42*	-16	-9	-18
Cc1ccccc1NC(=O)Cc1nc(COC(=O)COc2ccccc2C(C)C)cs1	55*	2	-4	28	-26	x
O=C(COc1ccc(F)cc1Cl)Nc1cccc(S(=O)(=O)N2CCCC2)c1	14	4	-1	47*	30	x
O=C(Nc1cc(Cl)ccc1O)c1snnc1-c1ccccc1	31	6	46*	45	30	-5
NC(N)=NS(=O)(=O)c1ccc(NC(=S)NC(=O)c2ccccc2)cc1	2	-1	21	-6	-4	4
O=C(C1CCCN(S(=O)(=O)c2cccc3nonc23)C1)N1CCN(c2cccc(Cl)c2)CC1 (configuration not stated)	49*	10	9	-17	-5	8
COc1ccc(CC(N)c2csc(Nc3ccc(C(C)=O)cc3)n2)cc1 (configuration not stated)	-4	19	x	x	x	x
O=C(COC(=O)c1ccccc1NC(=O)c1ccco1)Nc1ccc2c(c1)OCO2	28	8	72*	17	-4	4
CCc1nnc(N/N=C/c2ccc(N3CCC(C)CC3)c([N+](=O)[O-])c2)n1N	1	-2	60*	-2	-9	-12
COc1ccc(NC(=O)c2cc(-c3ccccc3OC)on2)cc1	18	7	45*	-1	-18	10
O=C(CNC(=O)c1ccccc1)N/N=C/C=C/c1ccccc1	21	42*	5	-15	0	-20
CCN(c1ccccc1)S(=O)(=O)c1cccc(C(=O)N(C)CC(=O)Nc2ccc(F)c(F)c2F)c1	9	4	x	x	x	x
Cc1cccc(CCN=c2c([N+](=O)[O-])nn(-c3ccccc3)n2O)c1	-23	7	34	-10	-9	1
O=C(Nc1ccc(Cl)c(Cl)c1)N1CCCCCC1	-26	0	11	19	33*	-1
CCC(=O)NC(c1ccco1)c1cc(Cl)c2ccccc2c1O (configuration not stated)	1	10	50*	23	-16	x
CCOc1ccc(NC(=NCc2ccc3c(c2)OCO3)SC2CC(=O)N(c3ccc(C(=O)O)cc3)C2=O)cc1 (configuration not stated)	-9	7	27	51*	38*	-7
COCC1OC(OC(C)C(O)c2cnc3nc(N)[nH]c(=O)c3n2)C(O)C(OC)C1O (configuration not stated)	-1	0	x	x	x	x
O=C1Oc2ccccc2C(=O)/C1=C/N1CCN(c2ccccc2F)CC1	-21	39*	26	-13	3	13
CCc1cc(C(=O)Nc2cc(S(=O)(=O)N3CCCCC3)ccc2N2CCN(C)CC2)sc1C	-4	5	x	x	x	x
O=C1N/C(=C/c2ccsc2)C(=O)N1c1ccccc1	17	44*	11	-4	-2	1
CCN(CC1CCCO1)C(=O)c1cc(COc2ccccc2SC)on1 (configuration not stated)	-16	-1	7	-16	-5	-18
SMILES	TAAR1 antag	TAAR1 agonist	OX1R antag-1	OX1R antag-2	CHO parental Ca	GPR7 antag
COc1ccccc1N1CCN(C(=O)CCn2c(=O)[nH]c3ccccc3c2=O)CC1	7	3	11	-30	-10	5
O=C(N/N=C/c1ccc(F)cc1)c1ccc(OCc2ccccc2)cc1	-2	0	2	-4	-7	2
c1csc(CCNc2ncnc3sc4c(c23)CCC4)c1	18	-3	59*	-26	58*	x
CC1CCCCN1CCNC(=O)C1CCCN(S(=O)(=O)c2cccc3nsnc23)C1 (configuration not stated)	-14	0	46*	-21	-28	-11
COC(=O)c1ccc(CNC(=O)COC(=O)/C=C/c2cccc(OC)c2)cc1	-21	1	x	x	x	x
Cc1cc(C)c2cc(C#N)c(NCCNC(=O)c3ccncc3)nc2c1	-19	-2	x	x	x	x
C/C(=N\Nc1ccc([N+](=O)[O-])cc1[N+](=O)[O-])C(C)(C)C(C(=O)O)C(=O)O	-14	1	73*	-10	-7	-8
COc1ccc(C(=O)Nc2cc3c(cc2OC)CCCC3)cc1Br	9	13	72*	9	31*	-11
Cc1c(N2C(=O)c3cccc4cccc(c34)C2=O)cnn1C	15	-1	51*	-19	-23	-8
Nc1[nH]c2cc([N+](=O)[O-])ccc2c1-c1ccccn1	69*	19	17	51*	37*	9
O=C(COC(=O)c1n[nH]c2ccccc12)NC(=O)NC1CCCCC1	-7	44*	24	-35	-9	-5
O=C(Nc1ccc(Oc2ccccc2)cc1)c1csc([C@@H]2O[C@H](CO)[C@@H](O)[C@H]2O)n1	59*	8	x	x	x	x
O=C(N/N=C\c1cc([N+](=O)[O-])ccc1N1CCCC1)c1ccccn1	8	-2	8	-10	-10	-8
CSc1nc(C)c2c(n1)N(c1ccc(F)cc1)CC2	-10	5	8	-6	2	3
CCCCNc1c(-c2ccc(OC)c(SC(C)CC)c2)nc2cnccn12 (configuration not stated)	3	4	x	x	x	x
Cc1ccc([C@H]2C(C(=O)O)=CC[C@@H](c3ccc(C(C)C)cc3)N2S(=O)(=O)c2ccc(C)cc2)cc1	12	1	29	29	37*	x
COc1ccccc1C(=O)N1CCCC(C)(C(=O)NS(=O)(=O)C2CC2)C1 (configuration not stated)	-20	4	x	x	x	x
Cc1ccccc1S(=O)(=O)NC(=O)C1(C)CCN1C(=O)C1(c2ccccc2)CC1 (configuration not stated)	-21	2	x	x	x	x
Cc1ccc(C(=O)c2c3ccc([N+](=O)[O-])cc3[n+]([O-])n2CCC(N)=O)cc1	-15	1	62*	-6	-7	2
CCCCOc1ccc(S(=O)(=O)N2CCCCC2)cc1	6	3	4	-21	42*	12
O=C(c1cc2c(s1)-c1ccccc1S(=O)(=O)C2)N1CCN(Cc2ccccc2)CC1	51*	13	18	-16	1	8
